High-throughput results (PubChem)
Shown are actives, neighbours in structure and some others; about 3.6% of the full set was active somewhere.
ZTA DNA inh: ZTA (EBV) inhibition in EBNA-1 counter-screen | hit rate 0.15% among 320,000 | ZTA-DNA binding, fluorescence polarization | P03206 | AID 2234 | inhibition, % at 11 µM; in the data active = inhibition above about 33%
Target sequence (P03206 whole entry, looked up): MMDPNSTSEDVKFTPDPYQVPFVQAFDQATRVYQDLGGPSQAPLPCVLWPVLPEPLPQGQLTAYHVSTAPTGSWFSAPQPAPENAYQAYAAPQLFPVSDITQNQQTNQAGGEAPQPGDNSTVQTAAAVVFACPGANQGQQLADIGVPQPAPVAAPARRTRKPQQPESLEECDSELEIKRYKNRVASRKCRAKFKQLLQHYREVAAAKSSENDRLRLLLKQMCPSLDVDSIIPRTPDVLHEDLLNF
HCV NS3 hel inh: inhibitors of Hepatitis C virus NS3 helicase; hit rate 0.56% among 290,000; NS3 helicase DNA unwinding, Cy5 molecular beacon fluorescence; AID 1800; inhibition, % at 10.9 µM;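 active = inhibition above the mean of all tested compounds plus 3 SD, set per campaign, cut at about 35% in these data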
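System: Hepatitis C virus NS3 helicase domain fragment enzyme | Reagent: Annealed dual-labelled DNA beacon duplex, ATP-started | Compound dosing: 10.9 µM single point, 0.8% DMSO | Incubation: 1 h reaction at 25 °C, ATP-initiated | Technique: Cy5 fluorescence | Evaluation: Percent inhibition from t60/t0 fluorescence ratio | Benchmarks: Low DMSO, high thioflavine S at 110 µM | Replication: Singlicate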
EBNA-1 inh: blocks EBNA-1 binding to DNA. EBNA-1 DNA binding, fluorescence polarization. hit rate 0.34% among 300,000. inhibition, % at 14.8 µM; in the data active = inhibition above about 28%
NR3A LBD binder: modulates the human NR3A ligand-binding domain; Tm shift relative to glycine control, % at 25 µM; NR3A LBD differential scanning fluorimetry, Tm shift; 0% = protein alone, 100% = glycine-bound protein; hit rate 2.5% among 340,000; AID 1259313;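 active = melting temperature shift of at least 10% of the positive control shift, at one fixed dose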
FGF22 binding: FGF22 (human) thermal shift binding. Q9HCT0. recombinant FGF22 thermal shift, SYPRO orange fluorescence; percent of sucrose octasulfate shift, DMSO zero. activity (Tm shift, normalised), % at 9.99 µM. hit rate 1.5% among 340,000;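 active = mean Tm shift, scaled 0 neutral to 100 positive control, at about 1.3% or above, every replicate too, limit read from the data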
Target sequence (Q9HCT0 whole entry, looked up): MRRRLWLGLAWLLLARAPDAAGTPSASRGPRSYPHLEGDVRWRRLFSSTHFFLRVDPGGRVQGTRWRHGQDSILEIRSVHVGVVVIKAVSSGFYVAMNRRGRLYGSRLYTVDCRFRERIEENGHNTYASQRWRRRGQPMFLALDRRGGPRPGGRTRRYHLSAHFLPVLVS
FID counter: fluorescent intercalator displacement, NS3 helicase counter-screen; DNA fluorescent intercalator displacement, fluorescence; inhibition, % at 7.9 µM; hit rate 0.17% among 290,000; AID 1845; in the data active = inhibition above about 37%;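 note: higher means more ethidium bromide displaced from hairpin DNA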
Each line names hits and unclear results; the compound was inactive in the other large screens.

O=C(CSc1nc2ccc(Cl)cc2[nH]1)c1c[nH]c2ccccc12	NR3A LBD binder 12
CCCNC(=O)[C@@H]1[C@@H](CO)[C@@H]2Cn3c(ccc(/C=C/c4ccccc4)c3=O)[C@H]1N2C(=O)c1cccnc1	none (no result: ZTA DNA inh, HCV NS3 hel inh, EBNA-1 inh, NR3A LBD binder, FID counter)
CCCC/C(O)=C1\C(=O)CC(C)(C)CC1=Nc1ccc(N)cc1	FGF22 binding 43
COc1ccc(NC(=O)c2ccccc2-c2ccc(C(F)(F)F)cc2)cc1S(=O)(=O)N1CCOCC1	none
Cc1cc(NC(=O)CSc2nnc(NC(=O)C3CC(=O)N(c4ccccc4C)C3)s2)no1 (stereo unspecified)	none
O=CN1CCC(=O)N(Cc2ccccc2)c2ccccc21	none (no result: FGF22 binding)
Cc1ccc(NC(=O)c2cc3cccc([N+](=O)[O-])c3[nH]2)cc1	NR3A LBD binder 33
O=C(CN(c1ccc(F)cc1)S(=O)(=O)c1ccccc1)Nc1ccccc1C(=O)O	FGF22 binding 43
Cc1cccc2cc(CN(Cc3ccccc3)C(=S)NCCCN(C)C)c(=O)[nH]c12	FID counter 47.7
COc1cccc(CNC(=O)C[C@@H]2CC[C@H](NC(C)=O)[C@H](CO)O2)c1	none (no result: ZTA DNA inh, HCV NS3 hel inh, EBNA-1 inh, NR3A LBD binder, FID counter)
COc1cc(-c2nc3n(n2)C(c2ccncc2)C2=C(CCCC2=O)N3)cc(OC)c1OC (stereo unspecified)	FGF22 binding 44
CCOC(=O)c1ccc(NC(=S)N2CCCC(C(=O)N3CCCC3)C2)cc1 (stereo unspecified)	NR3A LBD binder 11
CC(C)C[C@H]1CNC(=S)N1CC1CCCN1C[C@H](Cc1ccccc1)N1C[C@H](Cc2ccc(O)cc2)N(CC2CCCCCC2)C1=S (stereo partly specified)	NR3A LBD binder 29 (no result: ZTA DNA inh, HCV NS3 hel inh, EBNA-1 inh, FID counter)
C[C@@H]1CN([C@H](C)CO)C(=O)c2cc(NC(=O)CCCN(C)C)ccc2O[C@H]1CN(C)C(=O)Nc1ccccc1	none (no result: ZTA DNA inh, HCV NS3 hel inh, EBNA-1 inh, NR3A LBD binder, FID counter)
CCOc1ccc(C(=O)Nc2ccc(Cl)cn2)cc1Cl	NR3A LBD binder 25 (no result: FGF22 binding)
Cc1cc(C)nc(NS(=O)(=O)c2ccc(NC(=O)c3ccc(S(=O)(=O)N4CC(C)OC(C)C4)cc3)cc2)n1 (stereo unspecified)	none (no result: FGF22 binding)
N#C/C(=C\c1ccc(Sc2nc3ccccc3[nH]2)o1)c1ccccc1	none (no result: FGF22 binding)
O=C(Nc1ccon1)c1ccc(OC2CCCC2)cc1	NR3A LBD binder 23 (no result: FGF22 binding)
COc1cc2c(C)nc3c(c(C)nn3-c3ccccc3)c2cc1OC	none
C[C@@H]1CCCCO[C@@H](CN(C)Cc2ccc(Cl)c(Cl)c2)[C@H](C)CN([C@@H](C)CO)C(=O)c2cc(NS(=O)(=O)c3ccc(Cl)cc3)ccc2O1	none (no result: ZTA DNA inh, HCV NS3 hel inh, EBNA-1 inh, NR3A LBD binder, FID counter)
CCCC(=O)Nc1ccc2c(c1)C(=O)N(C)[C@@H]1CC[C@@H](CC(=O)NCCN3CCCCC3)O[C@H]1CO2	none (no result: ZTA DNA inh, HCV NS3 hel inh, EBNA-1 inh, NR3A LBD binder, FID counter)
Clc1cccc(N/N=C/c2ccncc2)c1	NR3A LBD binder 19.6 (no result: FGF22 binding)
O=C(Nc1ccc(Cl)cn1)Nc1ccc(Cl)cn1	NR3A LBD binder 29
CN1CCN(CCCN(Cc2ccco2)C(=S)Nc2ccc(Cl)cc2)CC1	FGF22 binding 43
O=c1[nH]c(/C(Cl)=C/c2cc(Cl)ccc2O)nc2cc(Cl)ccc12	NR3A LBD binder 38.9
CC(C)N1C(=O)S/C(=C\c2ccc(-c3ccc(Cl)c(C(=O)O)c3)o2)C1=O	none
Cc1ccc(NS(=O)(=O)c2cc(NC(=O)c3ccc4c(c3)NC(=O)CS4)ccc2Cl)c(C)c1	NR3A LBD binder 15.7, FGF22 binding 43.1
CO[C@@H]1CN(C)C(=O)c2ccc(NS(=O)(=O)c3ccccc3)cc2OC[C@H](C)N(C(=O)NC(C)C)C[C@@H]1C	none (no result: ZTA DNA inh, HCV NS3 hel inh, EBNA-1 inh, NR3A LBD binder, FID counter)
CCOc1ccc(NC(=S)NCc2nc3ccccc3[nH]2)cc1	none
CCCCN(C)S(=O)(=O)c1ccc(C(=O)N(CCN(C)C)c2nc3ccc(C)cc3s2)cc1	FGF22 binding 44
CN(C)c1ccc(NC(=O)CCn2c(=S)oc3ccccc32)cc1	none
CC(C)C[C@H]1CNC(=S)N1C[C@H]1CCCN1C[C@H](Cc1ccc(O)cc1)N1C[C@H](Cc2ccc(O)cc2)N(CC2CCCCCC2)C1=S	FGF22 binding 43 (no result: ZTA DNA inh, HCV NS3 hel inh, EBNA-1 inh, NR3A LBD binder, FID counter)
CC(=O)OC(C)(C)/C=C/C(=O)[C@](C)(O)C1[C@H](O)C[C@@]2(C)C3CC=C4C(C=C(O[C@@H]5O[C@H](CO)[C@@H](O)[C@H](O)[C@H]5O)C(=O)C4(C)C)[C@]3(C)C(=O)C[C@]12C (stereo partly specified)	NR3A LBD binder 15.7 (no result: ZTA DNA inh, HCV NS3 hel inh, EBNA-1 inh, FID counter)
COc1ccc(-n2nc(C)cc2N)cc1	none
OC[C@@H]1[C@H](c2ccc(-c3cccnc3)cc2)[C@@H]2CN(CC3CCOCC3)CCCCN12	none (no result: ZTA DNA inh, HCV NS3 hel inh, EBNA-1 inh, NR3A LBD binder, FID counter)
Nc1c(C(=O)O)ccc2c1C(=O)c1ccccc1C2=O	none
Nc1nc(-c2ccccc2)nc2sc3c(c12)CCCC3	NR3A LBD binder 14 (no result: FGF22 binding)
Oc1ccc(/C=N/Nc2cc(N3CCCC3)nc(N3CCCC3)n2)cc1	none (no result: FGF22 binding)
N#C/C(=C\c1c(Cl)cccc1Cl)c1nc2ccccc2[nH]1	none
CSc1ccccc1NC(=O)COC(=O)Cc1cccs1	FGF22 binding 43.2
CN(C)CCCN(Cc1cc2cc3c(cc2[nH]c1=O)OCO3)C(=S)Nc1cccc(Cl)c1	none
